Reference: ChEMBL document CHEMBL1139757, “Synthesis and evaluation of water-soluble docetaxel prodrugs-docetaxel esters of malic acid” (Bioorg Med Chem, 2007)
In brackets after ≈: the same amount, converted by molar mass.

Tests used:
[1] = Stability in PBS buffer at pH 7.4 after 48 hrs; format: physicochemical
[2] = species on record: Homo sapiens; assay: Stability in human plasma
[3] = system: K562; assay: Cytotoxicity against human K562 cells by MTT assay; format: functional, cell-based
Outline: (§1)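 Cells exposed to compound for 48 h. MTT then added (final 0.5 mg/ml in RPMI-1640) for a further 4 h at 37 °C. Formazan dissolved in DMSO and absorbance read at 570 nm. IC50 for 50% inhibition of viability derived by dose–effect analysis. Three replicate wells per point, each experiment run in triplicate.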

[4] = Solubility in water; format: physicochemical
Outline: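 Compound suspended in water to 2 mg/mL, sonicated 15 min, then centrifuged at 13,000 rpm for 10 min. Supernatant quantified by reverse-phase HPLC with UV detection at 227 nm, taking extinction coefficients of prodrug and docetaxel as equal. Values are means of three experiments.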

[5] = system: KB; assay: Cytotoxicity against human KB cells by MTT assay; format: functional, cell-based; outline: as §1
[6] = system: A549; assay: Cytotoxicity against human A549 cells by MTT assay; format: functional, cell-based; outline: as §1
[7] = system: MCF7; assay: Cytotoxicity against human MCF7 cells by MTT assay; format: functional, cell-based; outline: as §1
[8] = system: H22; assay: Antitumor activity against mouse H22 cells xenografted ICR mouse assessed as tumor growth inhibition at 10 mg/kg, ip once daily after 7 days; format: functional; details: 168 h, route intraperitoneal
Outline: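 Male ICR mice implanted s.c. in the armpit with H22 hepatoma cells (5 × 10⁶ per animal). Dosing began 24 h after implantation: ip once daily for 7 consecutive days at 5, 10 or 20 mg/kg. Saline served as negative control (20 mice), 10 mice per treated group. Tumors excised and weighed at day 8. Inhibition = (C − T)/C × 100 from mean tumor weights.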

| Structure (SMILES) | half-life [1] | half-life [2] | IC50 [3] | solubility [4] | IC50 [5] | IC50 [6] | IC50 [7] | inhibition in vivo at 10 mg/kg [8] |
| --- | --- | --- | --- | --- | --- | --- | --- | --- |
| CC(=O)O[C@@]12CO[C@@H]1C[C@H](O)[C@@]1(C)C(=O)[C@H](O)C3=C(C)[C@@H](OC(=O)[C@H](OC(=O)CC(O)C(=O)O)[C@@H](NC(=O)OC(C)(C)C)c4ccccc4)C[C@@](O)([C@@H](OC(=O)c4ccccc4)[C@H]21)C3(C)C (some centres undefined) | > 2880 min | 240 min | 9.5 µg/mL (≈ 10.3 µM) | 470 µg/mL (≈ 509 µM) | 3.5 µg/mL (≈ 3.79 µM) | > 50 µg/mL | 39.2 µg/mL (≈ 42.4 µM) |  |
| CC(=O)O[C@@]12CO[C@@H]1C[C@H](O)[C@@]1(C)C(=O)[C@H](O)C3=C(C)[C@@H](OC(=O)[C@H](OC(=O)C[C@@H](O)C(=O)O)[C@@H](NC(=O)OC(C)(C)C)c4ccccc4)C[C@@](O)([C@@H](OC(=O)c4ccccc4)[C@H]21)C3(C)C | > 2880 min | 240 min | 0.85 µg/mL (≈ 0.92 µM) | 470 µg/mL (≈ 509 µM) | > 50 µg/mL | > 50 µg/mL | > 50 µg/mL |  |
| CC(=O)O[C@@]12CO[C@@H]1C[C@H](O)[C@@]1(C)C(=O)[C@H](O)C3=C(C)[C@@H](OC(=O)[C@H](OC(=O)C[C@@H](O)C(=O)[O-])[C@@H](NC(=O)OC(C)(C)C)c4ccccc4)C[C@@](O)([C@@H](OC(=O)c4ccccc4)[C@H]21)C3(C)C.[Na+] | > 1440 min | 180 min | 18.8 µg/mL | 620 µg/mL | > 50 µg/mL | > 50 µg/mL | > 50 µg/mL |  |
| CC(=O)O[C@@]12CO[C@@H]1C[C@H](O)[C@@]1(C)C(=O)[C@H](O)C3=C(C)[C@@H](OC(=O)[C@H](OC(=O)C[C@H](O)C(=O)O)[C@@H](NC(=O)OC(C)(C)C)c4ccccc4)C[C@@](O)([C@@H](OC(=O)c4ccccc4)[C@H]21)C3(C)C | > 2880 min | 240 min | 3.9 µg/mL (≈ 4.22 µM) | 470 µg/mL (≈ 509 µM) | > 50 µg/mL | > 50 µg/mL | > 50 µg/mL |  |
| CC(=O)O[C@@]12CO[C@@H]1C[C@H](O)[C@@]1(C)C(=O)[C@H](O)C3=C(C)[C@@H](OC(=O)[C@H](OC(=O)C[C@H](O)C(=O)[O-])[C@@H](NC(=O)OC(C)(C)C)c4ccccc4)C[C@@](O)([C@@H](OC(=O)c4ccccc4)[C@H]21)C3(C)C.[Na+] | > 1440 min | 180 min | 38.1 µg/mL | 620 µg/mL | > 50 µg/mL | > 50 µg/mL | > 50 µg/mL |  |
| CC(=O)O[C@@]12CO[C@@H]1C[C@H](OC(=O)CC(O)C(=O)O)[C@@]1(C)C(=O)[C@H](O)C3=C(C)[C@@H](OC(=O)[C@H](O)[C@@H](NC(=O)OC(C)(C)C)c4ccccc4)C[C@@](O)([C@@H](OC(=O)c4ccccc4)[C@H]21)C3(C)C (mixture of isomers) | > 2880 min |  | 0.069 µg/mL | 430 µg/mL | > 50 µg/mL | > 50 µg/mL | > 50 µg/mL |  |
| CC(=O)O[C@@]12CO[C@@H]1C[C@H](O)[C@@]1(C)C(=O)[C@H](O)C3=C(C)[C@@H](OC(=O)[C@H](OC(=O)CC(O)C(=O)[O-])[C@@H](NC(=O)OC(C)(C)C)c4ccccc4)C[C@@](O)([C@@H](OC(=O)c4ccccc4)[C@H]21)C3(C)C.[Na+] (mixture of isomers) | > 1440 min | 180 min | 1.5 µg/mL | 620 µg/mL | 0.45 µg/mL | 3.5 µg/mL | 3.6 µg/mL |  |
| CC(=O)O[C@@]12CO[C@@H]1C[C@H](OC(=O)CC(O)C(=O)O)[C@@]1(C)C(=O)[C@H](OC(=O)CC(O)C(=O)O)C3=C(C)[C@@H](OC(=O)[C@H](OC(=O)CC(O)C(=O)O)[C@@H](NC(=O)OC(C)(C)C)c4ccccc4)C[C@@](O)([C@@H](OC(=O)c4ccccc4)[C@H]21)C3(C)C (mixture of isomers) | > 2880 min |  | 17 µg/mL | 550 µg/mL | > 50 µg/mL | > 50 µg/mL | > 50 µg/mL |  |
| CC(=O)O[C@@]12CO[C@@H]1C[C@H](O)[C@@]1(C)C(=O)[C@H](O)C3=C(C)[C@@H](OC(=O)[C@H](O)[C@@H](NC(=O)OC(C)(C)C)c4ccccc4)C[C@@](O)([C@@H](OC(=O)c4ccccc4)[C@H]21)C3(C)C.O.O.O [DOCETAXEL] |  |  | 6.9 µg/mL |  | 11.6 µg/mL | 1.4 µg/mL | 3.3 µg/mL | 46.3% |
